Data reported in ChEMBL document CHEMBL1124512, “Synthesis of 3-deazaneplanocin A, a powerful inhibitor of S-adenosylhomocysteine hydrolase with potent and selective in vitro and in vivo antiviral activities” (1989).
Converted amounts (≈) assume the structure as drawn. “And” between values parts separate entries of the source, which are not always exact repeats. Identical values can stand only once.

How the values were obtained:
[1] = Ratio of minimum toxic compound concentration to inhibitory dose against Parainfluenza type 3 viral strain Huebner C243 in H.Ep-2 cell line; format: functional
How it was run: (§1)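 Selectivity index is the minimum toxic drug concentration (μg/mL) divided by the ID50 for inhibition of the virus-induced cytopathogenic effect.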

Human respirovirus 3 [2] = test: Inhibitory dose against Parainfluenza type 3 viral strain Huebner C243 in H.Ep-2 cell line; format: functional; conditions: Human respirovirus 3, HEp-2; read-out: ID50 (the source's name)
Human respirovirus 3 [3] = test: Viral rating activity against Parainfluenza type 3 viral strain Huebner C243 in H.Ep-2 cell line; format: functional
How it was run: (§2)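 Virus rating is a weighted score combining the degree of inhibition of the virus-induced cytopathogenic effect with the degree of cytotoxicity. USAMRIID ratings were multiplied by 3 to convert them to the Ehrlich scale.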

[4] = Ratio of minimum toxic compound concentration to inhibitory dose against vesicular stomatitis viral strain Indiana in L929 cell line; format: functional; how it was run: as §1
[5] = system: Vesicular stomatitis virus; test: (§3) Viral rating activity against vesicular stomatitis viral strain Indiana in L929 cell line; format: functional; how it was run: as §2
Yellow fever virus [6] = test: Inhibitory dose against yellow fever viral strain Asibi in vero cell line; format: functional; conditions: read-out: ID50 (the source's name)
[7] = Ratio of minimum toxic compound concentration to inhibitory dose against yellow fever viral strain Asibi in vero cell line; format: functional; how it was run: as §1
Yellow fever virus [8] = test: Viral rating of activity against yellow fever viral strain Asibi in vero cell line; format: functional; how it was run: as §2
Vaccinia virus [9] = test: Inhibitory dose against vaccinia viral strain Lederle CA in vero cell line; format: functional, Orthopoxvirus vaccinia
Vaccinia virus [10] = test: Viral rating activity against vaccinia viral strain Lederle CA in vero cell line; format: functional, Orthopoxvirus vaccinia; how it was run: as §2
Mus musculus [11] = test: In vivo anti-viral activity against Vaccinia tailpox mice model at dose 300 mg/kg (tested on 20 mice - Experiment 1); format: functional
Mus musculus [12] = test: In vivo anti-viral activity against Vaccinia tailpox mice model at dose 300 mg/kg (tested on 20 mice - Experiment 2); format: functional
[13] = Ratio of minimum toxic compound concentration to inhibitory dose against vaccinia viral strain Lederle CA in vero cell line; format: functional; how it was run: as §1
Yellow fever virus [14] = test: Viral rating activity against yellow fever viral strain Asibi in vero cell line; format: functional; how it was run: as §2
Mus musculus [15] = test: In vivo anti-viral activity against Vaccinia tailpox mice model at dose 8 mg/kg (tested on 19 mice - Experiment 2); format: functional
Mus musculus [16] = test: In vivo anti-viral activity against Vaccinia tailpox mice model at dose 8 mg/kg (tested on 20 mice - Experiment 1); format: functional
Mus musculus [17] = test: In vivo anti-viral activity against Vaccinia tailpox mice model at dose 4 mg/kg (tested on 20 mice - Experiment 2); format: functional
[18] = system: Vesicular stomatitis virus; test: Inhibitory dose against vesicular stomatitis viral strain Indiana in L929 cell line; format: functional
[19] = system: Vesicular stomatitis virus; test: as §3; format: functional; how it was run: as §2; remark: listed apart in the source

| SMILES | Selectivity index [1] | IC50 (Human respirovirus 3 [2]) [µg/mL] | VR (Human respirovirus 3 [3]) | VR [5] | IC50 (Yellow fever virus [6]) [µg/mL] | Selectivity index [7] | VR (Vaccinia virus [10]) | further results |
| --- | --- | --- | --- | --- | --- | --- | --- | --- |
| NC(=O)c1ncn([C@@H]2O[C@H](CO)[C@@H](O)[C@H]2O)n1 [RIBAVIRIN] | 5.7 | 17.5 (≈ 71.7 µM) | 2.5 | – | – | – | – | – |
| Nc1nccc2c1ncn2[C@@H]1C[C@H](CO)[C@@H](O)[C@H]1O [3-DEAZAARISTEROMYCIN A] | – | – | – | 3.1 and 3.2 and 3.5 and 3.3 | – | – | – | Selectivity index [4]: 3.6 and 3.8 and 7.2 |
| c1c[se]cn1 [SELENAZOLE] | – | – | – | – | 3.3 (≈ 25 µM) | 1 | – | VR (Yellow fever virus [8]): 2.4 |
| Nc1ncnc2c1ncn2[C@@H]1O[C@H](CO)[C@@H](O)[C@@H]1O [VIDARABINE] | – | – | – | – | – | – | 3.7 and 4.2 and 3.6 | ID50 (Vaccinia virus [9]): 1 µg/mL and 1.8 µg/mL; IC50 (Vaccinia virus [9]; Orthopoxvirus vaccinia, Vero, read-out: ID50 (the source's name)): 2 µg/mL (≈ 7.48 µM); Protection (Mus musculus [11]): 56%; Protection (Mus musculus [12]): 88%; Selectivity index [13]: 16.3 and 32.2 and 17.9 |
| Nc1nccc2c1ncn2C1C=C(CO)C(O)C1O (stereo not drawn) [3-DEAZANEPLANOCIN A] | 2 | 0.05 (≈ 0.191 µM) | 3.6 | 4.7 | 1 (≈ 3.81 µM) | 0.3 | 3.1 and 5.4 and 4.5 | VR (Yellow fever virus [14]): 2.9; Protection (Mus musculus [15]): 84%; Protection (Mus musculus [16]): 74%; Protection (Mus musculus [17]): 82%; ID50 [18]: 0.07 µg/mL and 0.2 µg/mL; IC50 ([18]; read-out: ID50 (the source's name)): 0.3 µg/mL (≈ 1.14 µM); VR [19]: 3.6 and 4.2 |
